# A selection: hits, their analogues and other compounds. The true share with any hit is near 3.1%.
# E-selectin induc = induces E-selectin expression in human endothelial cells | HUVEC E-selectin immunofluorescence imaging; normalized: neutral wells 0, TNF-alpha wells 100 | activation, % at 7.58 µM | 0.37% of 260,000 active | P16581;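 active means mean E-selectin-positive cell signal at least 10% of the positive control, reached in at least 60% of replicates, without over 20% cell loss; inconclusive means no rule given, readout overlaps actives, possibly toxicity-flagged; inactive means the rest, including those meeting only one limit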
# Target sequence (P16581 whole entry, looked up): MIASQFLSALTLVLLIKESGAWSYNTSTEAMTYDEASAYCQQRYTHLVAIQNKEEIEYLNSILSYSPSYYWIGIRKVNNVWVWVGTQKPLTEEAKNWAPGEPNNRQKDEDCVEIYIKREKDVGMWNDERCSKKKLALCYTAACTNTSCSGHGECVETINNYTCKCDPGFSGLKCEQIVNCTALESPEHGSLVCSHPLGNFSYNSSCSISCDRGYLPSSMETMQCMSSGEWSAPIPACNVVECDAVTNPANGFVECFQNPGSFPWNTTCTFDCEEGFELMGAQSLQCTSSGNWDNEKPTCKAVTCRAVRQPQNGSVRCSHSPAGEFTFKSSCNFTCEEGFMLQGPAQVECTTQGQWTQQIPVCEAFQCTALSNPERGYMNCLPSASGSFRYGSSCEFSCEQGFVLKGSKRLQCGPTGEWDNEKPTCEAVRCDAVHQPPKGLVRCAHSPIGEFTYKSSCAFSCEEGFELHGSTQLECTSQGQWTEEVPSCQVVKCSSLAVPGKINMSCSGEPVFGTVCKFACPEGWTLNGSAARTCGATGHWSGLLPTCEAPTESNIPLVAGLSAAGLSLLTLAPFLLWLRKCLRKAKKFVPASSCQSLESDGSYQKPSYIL
#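 System: HUVEC, human umbilical vein endothelial cells; quantity: 3,000 cells/well; buffer or medium: EGM-2 medium, gelatin-coated wells; dosing: single-point compound dose; detection: immunofluorescence imaging; evaluation: % PE-positive cells; benchmarks: TNF-alpha, DMSO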
# Cneo AK release = causes C. neoformans cell lysis; lysis activity, % at 15 µM; 0.2% of 360,000 active; adenylate kinase release luminescence, 4 h; normalised: neutral wells 0, clomiphene wells 100; AID 651654;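 active means mean lysis activity across replicates of at least 80%, whatever share of replicates individually reach that level; inactive means mean lysis activity below 80%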
#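 Test system: log-phase Cryptococcus neoformans yeast cells. Input: 5 × 10^6 yeast cells/mL. Medium: fresh YPD growth medium. Doses: single dose. Incubation: static 4 h at 37 °C with compound, 1 h detection. Measured by: luminescent adenylate kinase detection reagent. Read-out: signal increase indicating cell lysis. Benchmarks: Clomiphene.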
# DENV2 CPE rescue = DENV2-induced cell death inhibition; DENV2-infected cells, cytopathic effect rescue, plate reader; CPE inhibition, % at 9.99 µM; 1.7% of 350,000 active; AID 651640; in the data active means CPE inhibition above about 20%, passing the limit was not always enough; inconclusive means no clear call, values can overlap the other calls; tested in BHK-21 cells;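 further: 0% = median of neutral control wells and 100% = median of positive control wells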
# rRNA inh HTS = inhibits bacterial ribosomal RNA function over humanized ribosomes. E. coli WT GFP vs humanized-ribosome RFP mutants, fluorescence, 24 h; hits give low values; DMSO median 0, no signal -100. GFP signal change (wild-type ribosome), % (test concentration not listed). 1.6% of 350,000 active;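 active means significant combined selectivity score with lowered wild-type GFP, culture density cut under 30%, mutant RFP and density less affected; inactive means any of these conditions unmet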
# miR122 inh = miR-122 inhibition in Huh7 cells; AID 602342; Huh7 miR-122 Renilla luciferase sensor, 48 h; neutral wells = 0, positive control = 100; activation (reporter increase), % at 12.5 µM; 0.3% of 340,000 active;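 active means mean replicate activation score at least 90 and every replicate individually at or above 90; inconclusive means only one of the two criteria met; inactive means neither criterion met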;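 further: higher luciferase means less miR-122 activity so hits act as miR-122 inhibitors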
# HepG2 tox = cytotoxic compounds in HepG2 cells; shares compounds with rRNA inh HTS; HepG2 viability, ATP luminescence, 72 h; activity change, negative = cytotoxicity, unspecified at 26 µM; 30 tested, under 10 active; AID 743480;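 active means compounds whose fitted half-maximal signal-loss concentration is at most twice their highest valid dose; inconclusive means flat curve with 30 to 70% signal loss, or poor fit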
# AID977621 = wild-type E. coli growth inhibition versus H69 humanized strain – H69 mutant RFP, wild-type GFP, cherry-pick, dose response; fluorescence, 24 h; activity change, negative = inhibition at 50 µM; 1,900 tested, under 10 active; shares compounds with rRNA inh HTS;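 active means Wild-type ribosome reporter drop at least double the humanized mutant ribosome reporter drop, growth loss under a set limit; inconclusive means no clear call, values can overlap the other calls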;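 further: wild-type GFP and H69 mutant RFP strains grown together 50/50 in each well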
# AID977628 = growth of wild-type and h24-humanized E. coli strains – h24 mutant RFP vs wild-type GFP, cherry-pick, dose response | shares compounds with rRNA inh HTS | E. coli WT GFP strain growth, fluorescence, 24 h | activity change, negative = inhibition at 50 µM | 1,900 tested, under 10 active | AID 977628;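 active means compound lowering the normal-ribosome reporter at least twice as much as the humanized-ribosome reporter, growth loss under a set limit; inconclusive means no clear call, values can overlap the other calls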;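 further: wild-type GFP and h24 humanized RFP strains co-cultured 1 to 1 per well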
# Starred values were filed as active, the others as inactive; u = inconclusive; x = no result given; [ ] = dose if it differs, or a comment.
SMILES,E-selectin induc,Cneo AK release,DENV2 CPE rescue,rRNA inh HTS,miR122 inh,AID977621,AID977628,others
COc1ccc(OCCC(=O)OCC(=O)NCCC2=CCCCC2)cc1,-0.1,x,-3.0,-24.2*,x,-12.8,-9.71,
C[C@@H]1CN([C@H](C)CO)C(=O)Cc2cc(N(C)C)ccc2O[C@H]1CN(C)Cc1ccc(C(=O)Nc2ccccc2N)cc1,0.9,-5.1,-5.2,2.7,84.8[16.7 µM],x,x,
O=C(Nc1ccc(C(=O)Nc2ccccc2Cl)cc1)c1cccnc1,x,-1.1,-6.6,-19.9*,-3.0,-1.82,-11.4,
COc1ccc(CC(=O)Nc2cc(S(=O)(=O)Nc3ccc(OC)cc3)ccc2OC)cc1,x,-0.5,-17.3,-18.4*,37.4,-14.5,-16.8,
O=C(CCC(=O)N1CCN(c2ccc(F)cc2)CC1)c1ccc(F)cc1,x,x,-7.0,-20.5*,x,-1.84,-11.7,
COc1ccc(C(=O)Cn2c(C)nc([N+](=O)[O-])c2Br)cc1,7.3,x,-4.3,-35.4*,x,x,-10.8,
COc1ccc(C(CC(=O)c2ccc(O)cc2)S(=O)(=O)c2ccc(C)cc2)cc1 (stereo not drawn),x,-2.5,1.7,-24.1*,2.4,-0.51,-10.6,
C[C@H](CO)N1C[C@H](C)[C@@H](CN(C)C(=O)C2CCCCC2)Oc2ncc(C#CC3CCCCC3)cc2C1=O,x,x,x,2.7,x,x,x,
CCNC(=O)[C@H]1[C@H](CO)[C@H]2Cn3c(ccc(-c4cccc(F)c4)c3=O)[C@@H]1N2C(C)=O,-0.2,x,x,1.1,x,x,x,
CC(=O)c1c(N2CCOCC2)nc2ccc(Cl)cc2c1-c1ccccc1,x,x,-2.3,-19.1*,x,0.093,x,
O=C(CN1C(=O)CCC1=O)c1ccc(-c2ccccc2)cc1,-2.5,x,x,x,x,x,x,
Cc1ccc(Cn2cnc3ccccc32)cc1,x,5.6,7.7,-25.1*,4.8,-12.8,-0.7,
Cc1ccc(-c2cnc3c(c2)C(=O)N([C@H](C)CO)C[C@@H](C)[C@@H](CN(C)CC2CCOCC2)O3)cc1,-0.1,-4.5,17.8,2.7,-2.9[16.7 µM],x,x,
CCCNC(=O)N1CC2(C1)CN(C(=O)CCC)[C@H](CO)c1[nH]c3cc(OC)ccc3c12,x,x,x,3.4,x,x,x,
CCOC(=O)C1(Cc2ccccc2C)CCCN(C(=O)c2cc(CC)nn2C)C1 (stereo not drawn),3.5,x,0.6,-15.1,-1.1,x,x,
Cc1ccc(C(=O)c2ccccc2C(=O)OCC(=O)NC(C)(C)C)cc1,5.0,-2.1,-4.2,-19.6*,3.6,-21.5,x,
S=C1SCN(Cc2cccnc2)CN1Cc1cccnc1,x,x,-4.6,-29.0*,x,-15.4,-21.7,
C[C@@H]1CCCCO[C@@H](CN(C)C(=O)Nc2ccc(F)cc2)[C@H](C)CN([C@H](C)CO)C(=O)c2cc(NS(=O)(=O)c3cccs3)ccc2O1,-0.2,-3.1,-12.2,-1.4,-8.3[16.7 µM],x,x,
COC(=O)c1sccc1NC(=O)Cn1nnc(-c2ccccc2C)n1,x,x,2.4,-29.9*,x,-11.7,x,
CCCNC(=O)N[C@H]1CC[C@H](CCn2cc(C3CC3)nn2)O[C@@H]1CO,-0.3,54.4,-8.0,3.0,x,x,x,
COc1ccc2sc(N3C(=O)CC(Cc4cccc(C)c4)C3=O)nc2c1 (stereo not drawn),x,-2.0,-7.4,-33.0*,-0.1,x,u,
Cc1cccc(C)c1NC(=O)C1(C)CSCC(=O)N1CCOc1ccccc1 (stereo not drawn),0.1,x,0.6,-22.4*,x,-12,-18,
CCOC(=O)/C(=N\Nc1ccccc1)S(=O)(=O)c1ccccc1,x,-3.1,7.1,8.5,70.2,x,x,
Cc1ccc2nc(SCC(=O)c3ccc4c(c3)NC(=O)CO4)[nH]c2c1,-0.7,x,x,-21.4*,x,-7.18,u,
Cc1nnc2sc(SCC(=O)Nc3ccc(Br)cc3)nn2c1=O,1.2,x,12.4,-23.8*,0.3,-5.73,x,
SMILES,E-selectin induc,Cneo AK release,DENV2 CPE rescue,rRNA inh HTS,miR122 inh,AID977621,AID977628,others
O=C(NN=C1c2ccccc2-c2ccccc21)c1ccccc1Br,x,-0.8,5.1,27.6,x,x,x,
CCOC(=O)c1nc(S(C)(=O)=O)ncc1Cl,x,-3.2,-1.8,-27.1*,-3.6,-2.99,u,
Cc1ccc(S(=O)(=O)N[C@H]2CC[C@@H](CC(=O)NC3CCCCC3)O[C@@H]2CO)cc1,-0.4,-3.6,4.0,0.9,x,x,x,
Cc1ccc(N2C(=S)NC3c4cc(Cl)ccc4OC2(C)C3C(=O)N(C)C)cc1 (stereo not drawn),x,4.4,8.9,-21.6*,6.5,-13,u,
CC(=O)Nc1ccc(OCC(=O)N2CCC(Cc3ccccc3)CC2)cc1,0.6,x,-2.3,-19.5*,x,-25.8,x,
COC(=O)c1ccc(CCc2cc(O)c(Br)cc2O)cc1,-0.3,x,9.0,-18.6*,x,-9.47,-3.46,
CC(=O)c1cccc(NC(=O)C(C)OC(=O)CCc2nc3ccccc3c(=O)[nH]2)c1 (stereo not drawn),-0.3,x,1.5,4.1,x,x,x,
C/C=C/c1ccc([C@@H]2[C@H](CO)N(C(C)=O)C23CN(C(=O)c2ccc(F)cc2)C3)cc1,2.3,x,-5.7,0.7,x,x,x,
COc1ccc(S(=O)(=O)N2CC[C@@H]3[C@H](CO)N(C)c4ccc(-c5ccc(F)cc5)cc4[C@@H]32)cc1,0.0,-17.7,-21.3,-1.1,u,x,x,
Nc1ncncc1-c1ccc2ccccc2c1,0.0,-1.2,-3.8,-31.5*,x,-14.4,u,
NC(=O)NCC#Cc1ccc2c(c1)[C@]1(C(=O)N2)[C@H](c2ccc(O)cc2)N2[C@H](c3ccccc3)[C@H](c3ccccc3)OC(=O)[C@H]2[C@@H]1C(N)=O,x,4.3,-3.3,x,x,x,x,
CC(=O)N[C@H]1CC[C@@H](CCNC(=O)C2CC2)O[C@@H]1CO,-0.5,2.9,2.2,4.3,7.4[16.7 µM],x,x,
Cc1ccc(-c2ccc(C3[C@@H]4CN(Cc5cccc(F)c5)C[C@H]3N4)cc2)cc1 (stereo partly drawn),1.0,x,-2.8,-54.9,x,x,x,
CC(C)[C@@H]1CC[C@@H](C)C[C@H]1O,24.5,-0.9,-1.6,-14.3*,-4.2,-8.08,u,
COc1ccc(NC(=O)N(C)C[C@@H]2Oc3ccc(NC(=O)C4CC4)cc3CC(=O)N([C@@H](C)CO)C[C@@H]2C)cc1,0.0,-0.9,5.3,0.5,-9.2[16.7 µM],x,x,
CC(C)NC(=O)N(C)C[C@H]1Oc2c(NS(=O)(=O)c3ccccc3)cccc2C(=O)N([C@@H](C)CO)C[C@H]1C,26.3,2.5,2.1,-3.9,-4.5[16.7 µM],x,x,
O=C(Nc1ccc2c(c1)OCO2)N[C@H]1CC[C@H](CCNC(=O)C2CCCC2)O[C@@H]1CO,-0.1,65.0,-0.5,1.5,-3.2[16.7 µM],x,x,
COc1ccc(-n2cc(-c3ccccc3)c3c(N4CCOCC4)ncnc32)cc1,x,-3.3,x,-29.4*,-0.9,x,u,HepG2 tox=15.5
C[C@@H]1CN([C@H](C)CO)C(=O)c2cc(NC(=O)Cc3ccccc3)ccc2O[C@@H](C)CCCCO[C@@H]1CN(C)Cc1ccc2c(c1)OCO2,0.1,-2.1,13.4,3.4,-9.3[16.7 µM],x,x,
